These results are taken from ChEMBL document CHEMBL1150856, “Trypanocidal withanolides and withanolide glycosides from Dunalia brachyacantha” (2001).

The subject of assay [1] is Leishmania amazonensis. Briefly: Antiparasitic activity against Leishmania amazonensis IFLA/BR/67/PH8 at 10 ug/mL after 72 hrs. Format: functional. The method, boiled down:
(§1)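 Promastigotes at 50 000 parasites/mL, 27 °C, 72 h, with compound at final 50, 25, 10, 1 and 0.1 μg/mL. Compound dissolved in medium plus DMSO (final DMSO under 0.1%) and filter-sterilised (0.22 μm). Triplicate wells. Activity was judged by inverted phase-contrast microscopy of a culture drop against untreated and pentamidine controls.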

Assay [2] relates to Leishmania braziliensis. The assay can be described thus: Antiparasitic activity against Leishmania braziliensis MHOM/BR/75/M2903 at 10 ug/mL after 72 hrs. The assay is classed as functional. The method, boiled down: as §1
Assay [3] deals with Leishmania donovani. The assay can be described thus: Antiparasitic activity against Leishmania donovani MHOM/IN/83/HS70 at 10 ug/mL after 72 hrs. Format: functional. The method, boiled down: as §1
Assay [4] deals with Trypanosoma cruzi. Briefly: Antiparasitic activity against Trypanosoma cruzi Tulahuen epimastigotes at 10 ug/mL after 48 hrs. The assay is classed as functional. The method, boiled down:
(§2)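 Epimastigotes in LIT medium with 10% fetal calf serum, inoculum 10⁶ cells/mL, 28 °C. Samples were dissolved in DMSO and medium to final 50, 20, 10, 1 and 0.1 μg/mL (final DMSO under 0.5%). Triplicate. After 48 h, parasites were counted by haemocytometer and compared with untreated and pentamidine controls.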

Assay [5] concerns Shigella flexneri. The assay can be described thus: Antibacterial activity against Shigella flexneri […] at 0.0625 mg/mL after 18 hrs. The assay is classed as functional, organism-based.
Assay [6] has as its system Staphylococcus aureus. Briefly: Antibacterial activity against Staphylococcus aureus ATCC 25923/6538 at 0.0625 mg/mL after 18 hrs. Format: functional, organism-based.
A further assay concerns Escherichia coli. Briefly: Antibacterial activity against Escherichia coli ATCC 8739 at 0.0312 mg/mL after 18 hrs. The assay is classed as functional, organism-based.
Assay [7] deals with Shigella flexneri. The assay can be described thus: Antibacterial activity against Shigella flexneri […] at 0.0312 mg/mL after 18 hrs. The assay is classed as functional, organism-based.
In assay [8] the test system is Staphylococcus aureus. Briefly: Antibacterial activity against Staphylococcus aureus ATCC 25923/6538 at 0.0312 mg/mL after 18 hrs. Format: functional, organism-based.
The test system of a further assay is Bacillus subtilis. Briefly: Antibacterial activity against Bacillus subtilis ATCC 6633 at 0.0312 mg/mL after 18 hrs. Format: functional, organism-based.
Assay [9] relates to Leishmania amazonensis. The assay can be described thus: Antiparasitic activity against Leishmania amazonensis IFLA/BR/67/PH8 at 50 ug/mL after 72 hrs. Format: functional, organism-based. The method, boiled down:
as §1

For assay [10], the system named is Leishmania braziliensis. Briefly: Antiparasitic activity against Leishmania braziliensis MHOM/BR/75/M2903 at 50 ug/mL after 72 hrs. The assay is classed as functional, organism-based. The method, boiled down: as §1
In assay [11] the test system is Leishmania donovani. The assay can be described thus: Antiparasitic activity against Leishmania donovani MHOM/IN/83/HS70 at 50 ug/mL after 72 hrs. The assay is classed as functional, organism-based. The method, boiled down:
as §1

The test system of assay [12] is Trypanosoma cruzi. Briefly: Antiparasitic activity against Trypanosoma cruzi Tulahuen epimastigotes at 50 ug/mL after 48 hrs. The assay is classed as functional. The method, boiled down: as §2
In assay [13] the test system is Leishmania amazonensis. Briefly: Antiparasitic activity against Leishmania amazonensis IFLA/BR/67/PH8 at 25 ug/mL after 72 hrs. Format: functional, organism-based. The method, boiled down: as §1
Assay [14] concerns Leishmania braziliensis. Briefly: Antiparasitic activity against Leishmania braziliensis MHOM/BR/75/M2903 at 25 ug/mL after 72 hrs. The assay is classed as functional, organism-based. The method, boiled down: as §1
Assay [15] has as its system Leishmania donovani. The assay can be described thus: Antiparasitic activity against Leishmania donovani MHOM/IN/83/HS70 at 25 ug/mL after 72 hrs. Format: functional, organism-based. The method, boiled down: as §1
Assay [16] deals with Trypanosoma cruzi. Briefly: Antiparasitic activity against Trypanosoma cruzi Tulahuen epimastigotes at 25 ug/mL after 48 hrs. Format: functional.
Assay [17] has as its system Leishmania amazonensis. Briefly: Antiparasitic activity against Leishmania amazonensis IFLA/BR/67/PH8 at 1 ug/mL after 72 hrs. Format: functional. The method, boiled down: as §1
Assay [18] relates to Leishmania braziliensis. Briefly: Antiparasitic activity against Leishmania braziliensis MHOM/BR/75/M2903 at 1 ug/mL after 72 hrs. Format: functional. The method, boiled down: as §1
Assay [19] has as its system Leishmania donovani. Briefly: Antiparasitic activity against Leishmania donovani MHOM/IN/83/HS70 at 1 ug/mL after 72 hrs. Format: functional. The method, boiled down: as §1
Assay [20] concerns Trypanosoma cruzi. Briefly: Antiparasitic activity against Trypanosoma cruzi Tulahuen epimastigotes at 1 ug/mL after 48 hrs. The assay is classed as functional. The method, boiled down:
as §2

In assay [21] the test system is Leishmania amazonensis. Briefly: Antiparasitic activity against Leishmania amazonensis IFLA/BR/67/PH8 at 0.1 ug/mL after 72 hrs. Format: functional. The method, boiled down:
as §1

In assay [22] the test system is Leishmania braziliensis. The assay can be described thus: Antiparasitic activity against Leishmania braziliensis MHOM/BR/75/M2903 at 0.1 ug/mL after 72 hrs. The assay is classed as functional. The method, boiled down:
as §1

Assay [23] concerns Leishmania donovani. The assay can be described thus: Antiparasitic activity against Leishmania donovani MHOM/IN/83/HS70 at 0.1 ug/mL after 72 hrs. Format: functional. The method, boiled down: as §1
The subject of assay [24] is Trypanosoma cruzi. Briefly: Antiparasitic activity against Trypanosoma cruzi Tulahuen epimastigotes at 0.1 ug/mL after 48 hrs. Format: functional. The method, boiled down: as §2

The source made the active and inactive calls. The calls are words filed in the database; no cut-off is given here.

As to `N=C(N)c1ccc(OCCCCCOc2ccc(C(=N)N)cc2)cc1`, the result in the assay with Leishmania amazonensis [1], with Leishmania braziliensis [2], in the assay with Leishmania donovani [3] and with Trypanosoma cruzi [4] was Active.
Turning to `CC(=O)OC[C@]12CC[C@H]3[C@@H](CC=C4[C@@H](O)C=CC(=O)[C@@]43C)[C@@H]1CC[C@@H]2[C@@](C)(O)[C@H]1CC(C)=C(C)C(=O)O1`, the result in the assay with Shigella flexneri [5], with Staphylococcus aureus [6], with Escherichia coli, with Shigella flexneri [7], in the assay on Staphylococcus aureus [8] and in the assay on Bacillus subtilis was inactive. Moreover, the result in the assay on Leishmania amazonensis [9], with Leishmania braziliensis [10], in the assay with Leishmania donovani [11], in the assay with Trypanosoma cruzi [12], in the assay on Leishmania amazonensis [13] and with Leishmania braziliensis [14] was Active. For the same compound, the result in the assay with Leishmania donovani [15], with Trypanosoma cruzi [16], in the assay on Leishmania amazonensis [1], in the assay with Leishmania braziliensis [2] and in the assay with Leishmania donovani [3] was Active. Moreover, the Activity amounted to 75% in the assay with Trypanosoma cruzi [4]; 75% in the assay with Leishmania amazonensis [17]; 50% in the assay with Leishmania braziliensis [18]; 75% in the assay on Leishmania donovani [19]; 0% in the assay on Trypanosoma cruzi [20]; 0% in the assay on Leishmania amazonensis [21]. Also, the Activity with Leishmania braziliensis [22], in the assay with Leishmania donovani [23] and in the assay with Trypanosoma cruzi [24] was 0% throughout.
In the case of `CC(=O)OC[C@]12CC[C@H]3[C@@H](C[C@H]4O[C@]45[C@@H](O)C=CC(=O)[C@]35C)[C@@H]1CC[C@@H]2[C@@](C)(O)[C@H]1CC(C)=C(C)C(=O)O1`, the outcome in the assay on Leishmania amazonensis [9], in the assay with Leishmania braziliensis [10], in the assay on Leishmania donovani [11], with Leishmania amazonensis [13], with Leishmania braziliensis [14] and in the assay with Leishmania donovani [15] was Active. Besides, the Activity came out at 50% in the assay with Trypanosoma cruzi [12]; 0% in the assay on Trypanosoma cruzi [16]; 75% in the assay with Leishmania amazonensis [1]; 50% in the assay with Leishmania braziliensis [2]; 75% in the assay with Leishmania donovani [3]; 0% in the assay on Trypanosoma cruzi [4].
